We go through 38 sequences from the array DNA melting data of Ke et al. (doi:10.1101/2024.01.08.574731).

A short description of data set [1]: folding enthalpy; higher = less favourable; fluorescence melt of hairpins on a sequencing array, two-state fit. The note with it: sodium 0.088 M. The method, boiled down: (§1)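 Cy3 fluorescence of library hairpins on a sequenced MiSeq flow cell, with annealed Cy3 and quencher oligos, was imaged in 50 mM Na-HEPES pH 8.0, 25 mM NaCl in 2.5 °C steps up to 60 °C. Signals were normalised to pre-quench Cy3 and to control variants. Melting temperature and folding enthalpy came from bootstrapped two-state fits, inverse-variance combined over four replicates. Fitted temperatures were raised by 9.35 °C to match UV melts.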

Data set [2] can be described thus: melting temperature; fluorescence melt of hairpins on a sequencing array, two-state fit, raised by 9.35 °C to match UV melts. Particulars: sodium 0.088 M. The method, boiled down: as §1

Turning to GATCAACTGTTGATC ((((((...)))))), in data set [1], the folding enthalpy was -36.1 kcal/mol. Moreover, the Tm in data set [2] was 44.2 °C.
With GATCAACTTCTTGATC ((((((....)))))), the folding enthalpy in data set [1] was -30 kcal/mol. The Tm in data set [2] was 43.9 °C.
Turning to GATCAAGAGGTTGATC ((((((....)))))), the folding enthalpy in data set [1] is -24.2 kcal/mol. For the same sequence, the Tm in data set [2] turned out to be 37.9 °C.
GATCAAGATTTGATC ((((((...)))))): the folding enthalpy in data set [1] is -29.6 kcal/mol. Also, the Tm in data set [2] turned out to be 40.7 °C.
On the same counts, the results for GATCAAGCATTGATC ((((((...)))))) are -47.9 kcal/mol and 52.1 °C.
Turning to GATCAAGCCGTTGATC ((((((....)))))), in data set [1], the folding enthalpy was -29.4 kcal/mol. Moreover, in data set [2], the Tm was found to be 46.5 °C.
On to GATCAAGCTGTTGATC ((((((....)))))), for which the folding enthalpy in data set [1] was -31.2 kcal/mol. Also, the Tm in data set [2] worked out at 42.7 °C.
On the same counts, the results for GATCAAGGCCTTGATC ((((((....)))))) are -51.6 kcal/mol and 55 °C.
As to GATCAAGGGGTTGATC ((((((....)))))), the folding enthalpy in data set [1] was -29.4 kcal/mol. Also, the Tm in data set [2] was 42.8 °C.
For the sequence GATCAAGGTTTGATC ((((((...)))))), in data set [1], the folding enthalpy is -28.5 kcal/mol. In addition, in data set [2], the Tm was 42.4 °C.
Turning to GATCAAGTACTTGATC ((((((....)))))), in data set [1], the folding enthalpy is -45.2 kcal/mol. Moreover, in data set [2], the Tm was found to be 51.9 °C.
The corresponding values for GATCAAGTCTTGATC ((((((...)))))) are -30.4 kcal/mol and 46.2 °C.
With GATCAAGTCTTTGATC ((((((....)))))), in data set [1], the folding enthalpy is -43.8 kcal/mol. Also, the Tm in data set [2] was found to be 48.9 °C.
Consider GATCAAGTTCTTGATC ((((((....)))))), for which the folding enthalpy in data set [1] is -38.6 kcal/mol. For the same sequence, the Tm in data set [2] was determined as 49.7 °C.
As to GATCAATAAGTTGATC ((((((....)))))), the folding enthalpy in data set [1] is -33.7 kcal/mol. For the same sequence, the Tm in data set [2] is 44.4 °C.
Consider GATCAATAATTTGATC ((((((....)))))), for which, in data set [1], the folding enthalpy is -34.8 kcal/mol. In data set [2], the Tm was determined as 43.2 °C.
As to GATCAATAGATTGATC ((((((....)))))), the folding enthalpy in data set [1] is -31 kcal/mol. Also, the Tm in data set [2] turned out to be 42.5 °C.
For the sequence GATCAATAGGTTGATC ((((((....)))))), in data set [1], the folding enthalpy is -34.3 kcal/mol. Further, the Tm in data set [2] is 45.1 °C.
On to GATCAATATATTGATC ((((((....)))))), for which the folding enthalpy in data set [1] was -47.1 kcal/mol. Moreover, the Tm in data set [2] is 49.1 °C.
In the case of GATCAATCATTGATC ((((((...)))))), the folding enthalpy in data set [1] was -27.1 kcal/mol. Moreover, the Tm in data set [2] was found to be 42 °C.
The corresponding values for GATCAATCCTTTGATC ((((((....)))))) are -39.3 kcal/mol and 48.6 °C.
For the sequence GATCAATCGATTGATC ((((((....)))))), the folding enthalpy in data set [1] was -53.5 kcal/mol. Also, the Tm in data set [2] was found to be 51.3 °C.
For GATCAATCGCTTGATC ((((((....)))))), the folding enthalpy in data set [1] was -44.9 kcal/mol. Also, the Tm in data set [2] was 45.5 °C.
The corresponding values for GATCAATCTTTGATC ((((((...)))))) are -28.2 kcal/mol and 44.6 °C.
On the same counts, the results for GATCAATGAGTTGATC ((((((....)))))) are -37.1 kcal/mol and 48.4 °C.
Take GATCAATGATTGATC ((((((...)))))): the folding enthalpy in data set [1] is -29.9 kcal/mol. The Tm in data set [2] is 40.6 °C.
The corresponding values for GATCAATGTTTGATC ((((((...)))))) are -30.8 kcal/mol and 43.8 °C.
For GATCAATTAATTGATC ((((((....)))))), the folding enthalpy in data set [1] is -42 kcal/mol. Besides, in data set [2], the Tm worked out at 48.8 °C.
On to GATCAATTAGTTGATC ((((((....)))))), for which the folding enthalpy in data set [1] is -35 kcal/mol. The Tm in data set [2] was determined as 45.6 °C.
Take GATCAATTGCTTGATC ((((((....)))))): the folding enthalpy in data set [1] was -33.7 kcal/mol. Further, the Tm in data set [2] was 43.5 °C.
The corresponding values for GATCACAAAGTGATC ((((((...)))))) are -38.2 kcal/mol and 61 °C.
Consider GATCACAACTGTGATC ((((((....)))))), for which the folding enthalpy in data set [1] is -37.4 kcal/mol. Besides, the Tm in data set [2] stood at 58.9 °C.
With GATCACAAGAGTGATC ((((((....)))))), the folding enthalpy in data set [1] is -33.1 kcal/mol. The Tm in data set [2] turned out to be 54.5 °C.
With GATCACAAGTGTGATC ((((((....)))))), in data set [1], the folding enthalpy was -39 kcal/mol. Also, the Tm in data set [2] turned out to be 56.4 °C.
On the same counts, the results for GATCACACACGTGATC ((((((....)))))) are -35.8 kcal/mol and 57.9 °C.
The corresponding values for GATCACACCGTGATC ((((((...)))))) are -38.5 kcal/mol and 60.6 °C.
With GATCACACTGGTGATC ((((((....)))))), the folding enthalpy in data set [1] was -36.1 kcal/mol. The Tm in data set [2] is 56.4 °C.
As to GATCACAGTTGTGATC ((((((....)))))), the folding enthalpy in data set [1] was -35.7 kcal/mol. Besides, the Tm in data set [2] is 60.4 °C.
